{"source": "ChEMBL document CHEMBL4229344", "about": "(Eur J Med Chem, 2018)", "key": {"[1]": {"target": "Activin receptor type-1B (Homo sapiens) (UniProt P36896)", "assay": "Binding affinity to wild-type human ACVR1B (S187 to I505 residues) expressed in bacterial expression system assessed as residual binding level at 1 uM by Kinomescan method relative to control", "in_short": "(§1)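 Single-concentration (1 μM) competition-binding screen run by KINOMEscan against a panel of 468 purified kinases and mutants. The read-out is the relative binding activity of the test compound to each kinase.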"}, "[2]": {"target": "Dual specificity protein kinase CLK1 (Homo sapiens) (UniProt P49759)", "sequence (P49759 whole entry, looked up, the tested form may be a part)": "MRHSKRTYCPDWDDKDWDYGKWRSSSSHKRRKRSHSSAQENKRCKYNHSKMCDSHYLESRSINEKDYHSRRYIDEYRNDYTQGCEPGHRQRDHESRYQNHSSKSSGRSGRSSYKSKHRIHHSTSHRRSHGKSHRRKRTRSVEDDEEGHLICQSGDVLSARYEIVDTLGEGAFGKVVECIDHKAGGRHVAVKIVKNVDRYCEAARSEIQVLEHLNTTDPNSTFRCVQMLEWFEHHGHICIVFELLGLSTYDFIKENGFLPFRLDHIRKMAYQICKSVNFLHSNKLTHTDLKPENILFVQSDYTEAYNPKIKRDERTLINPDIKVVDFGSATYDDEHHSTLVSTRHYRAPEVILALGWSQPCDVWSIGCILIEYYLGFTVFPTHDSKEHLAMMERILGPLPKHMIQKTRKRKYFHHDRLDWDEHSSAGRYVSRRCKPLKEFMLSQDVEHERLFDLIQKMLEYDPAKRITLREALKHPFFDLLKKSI", "assay": "Binding affinity to wild-type human full length CLK1 (M1 to I484 residues) expressed in bacterial expression system assessed as residual binding level at 1 uM by Kinomescan method relative to control", "in_short": "(§2)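 KINOMEscan competition binding against 468 purified kinases/mutants, test compound at 1 µM; residual binding relative to control.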"}, "[3]": {"target": "Casein kinase I isoform gamma-3 (Homo sapiens) (UniProt Q9Y6M4)", "sequence (Q9Y6M4 whole entry, looked up, the tested form may be a part, canonical isoform)": "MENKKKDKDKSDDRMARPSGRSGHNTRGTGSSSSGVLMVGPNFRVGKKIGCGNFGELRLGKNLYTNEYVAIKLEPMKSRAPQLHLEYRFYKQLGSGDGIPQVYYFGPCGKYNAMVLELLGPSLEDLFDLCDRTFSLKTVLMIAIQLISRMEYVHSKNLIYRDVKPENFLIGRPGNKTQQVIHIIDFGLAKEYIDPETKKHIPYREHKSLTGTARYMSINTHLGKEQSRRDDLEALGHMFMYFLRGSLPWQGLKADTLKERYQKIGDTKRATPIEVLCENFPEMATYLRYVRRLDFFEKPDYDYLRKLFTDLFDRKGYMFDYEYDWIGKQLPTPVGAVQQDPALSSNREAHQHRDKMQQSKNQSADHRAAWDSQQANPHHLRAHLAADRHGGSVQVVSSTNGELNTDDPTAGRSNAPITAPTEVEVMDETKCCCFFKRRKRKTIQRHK", "assay": "Binding affinity to wild-type human full length CSNK1G3 (M1 to K447 residues) expressed in bacterial expression system assessed as residual binding level at 1 uM by Kinomescan method relative to control", "in_short": "as §2"}, "[4]": {"target": "Mitogen-activated protein kinase 4 (Homo sapiens) (UniProt P31152)", "assay": "Binding affinity to wild-type human partial length ERK4 (M1 to L365 residues) expressed in bacterial expression system assessed as residual binding level at 1 uM by Kinomescan method relative to control", "in_short": "(§3)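 Kinome-wide competition binding screen against a panel of 468 purified kinases/mutants, with the test compound at a single concentration of 1 μM. Read-out is the relative binding activity of each kinase in the presence of compound.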"}, "[5]": {"target": "Receptor-type tyrosine-protein kinase FLT3 (Homo sapiens) (UniProt P36888)", "sequence (P36888 whole entry, the tested form may be a part)": "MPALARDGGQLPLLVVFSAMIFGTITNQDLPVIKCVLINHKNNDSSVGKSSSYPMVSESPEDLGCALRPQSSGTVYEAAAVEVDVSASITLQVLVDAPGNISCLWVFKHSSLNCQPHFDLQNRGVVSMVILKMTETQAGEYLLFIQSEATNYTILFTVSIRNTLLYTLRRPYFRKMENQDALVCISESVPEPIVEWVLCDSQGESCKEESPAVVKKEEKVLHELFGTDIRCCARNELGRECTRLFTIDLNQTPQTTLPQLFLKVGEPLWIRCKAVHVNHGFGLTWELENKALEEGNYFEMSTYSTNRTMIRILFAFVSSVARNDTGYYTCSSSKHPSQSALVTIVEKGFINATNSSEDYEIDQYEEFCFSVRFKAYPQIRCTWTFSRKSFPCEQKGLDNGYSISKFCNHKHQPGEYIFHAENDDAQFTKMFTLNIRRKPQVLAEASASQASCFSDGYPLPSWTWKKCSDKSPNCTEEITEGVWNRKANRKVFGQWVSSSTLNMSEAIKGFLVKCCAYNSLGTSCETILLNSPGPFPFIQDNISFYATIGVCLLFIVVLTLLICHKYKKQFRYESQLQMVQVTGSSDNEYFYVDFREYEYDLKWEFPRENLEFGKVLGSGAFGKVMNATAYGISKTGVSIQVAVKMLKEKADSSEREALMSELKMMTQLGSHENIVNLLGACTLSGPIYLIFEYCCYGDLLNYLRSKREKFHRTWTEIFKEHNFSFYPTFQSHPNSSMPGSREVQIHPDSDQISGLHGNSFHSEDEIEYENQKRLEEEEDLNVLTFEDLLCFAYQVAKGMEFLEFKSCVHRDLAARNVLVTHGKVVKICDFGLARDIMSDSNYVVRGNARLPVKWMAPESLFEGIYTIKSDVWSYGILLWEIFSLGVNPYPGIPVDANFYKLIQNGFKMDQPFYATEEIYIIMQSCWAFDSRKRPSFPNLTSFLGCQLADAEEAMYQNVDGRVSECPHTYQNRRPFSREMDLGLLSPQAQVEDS", "assay": "Binding affinity to wild-type human partial length FLT3 (V592 to Y969 residues) expressed in bacterial expression system assessed as residual binding level at 1 uM by Kinomescan method relative to control"}, "[6]": {"test_system": "Mast/stem cell growth factor receptor Kit (Homo sapiens), P10721 [L576P]", "sequence (P10721 whole entry L576P, the tested form may be a part)": "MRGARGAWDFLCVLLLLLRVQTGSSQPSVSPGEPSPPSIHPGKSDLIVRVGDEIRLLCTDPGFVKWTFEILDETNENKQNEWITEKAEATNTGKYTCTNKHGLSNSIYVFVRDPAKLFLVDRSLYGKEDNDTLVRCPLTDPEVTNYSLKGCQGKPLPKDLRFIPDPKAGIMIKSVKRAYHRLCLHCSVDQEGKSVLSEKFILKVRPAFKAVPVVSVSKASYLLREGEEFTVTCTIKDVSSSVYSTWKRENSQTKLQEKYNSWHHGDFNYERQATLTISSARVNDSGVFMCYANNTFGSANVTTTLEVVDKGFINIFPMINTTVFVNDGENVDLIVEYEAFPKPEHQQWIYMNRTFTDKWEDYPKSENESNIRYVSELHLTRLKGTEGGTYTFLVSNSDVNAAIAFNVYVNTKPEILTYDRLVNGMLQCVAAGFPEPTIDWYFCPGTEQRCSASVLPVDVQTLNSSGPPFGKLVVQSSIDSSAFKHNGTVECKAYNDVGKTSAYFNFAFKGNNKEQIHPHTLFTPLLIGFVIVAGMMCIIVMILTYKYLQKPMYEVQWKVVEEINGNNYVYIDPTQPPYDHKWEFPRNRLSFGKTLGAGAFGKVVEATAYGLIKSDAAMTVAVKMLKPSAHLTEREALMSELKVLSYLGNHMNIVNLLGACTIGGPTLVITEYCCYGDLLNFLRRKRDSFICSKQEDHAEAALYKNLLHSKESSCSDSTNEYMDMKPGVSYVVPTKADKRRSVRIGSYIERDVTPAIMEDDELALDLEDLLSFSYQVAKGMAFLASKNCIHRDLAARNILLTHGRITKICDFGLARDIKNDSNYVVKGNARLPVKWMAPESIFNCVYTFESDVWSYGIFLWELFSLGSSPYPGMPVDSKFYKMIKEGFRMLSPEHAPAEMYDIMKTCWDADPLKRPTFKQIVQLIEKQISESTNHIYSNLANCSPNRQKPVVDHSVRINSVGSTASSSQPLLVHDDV", "assay": "Binding affinity to human partial length KIT L576P mutant (Y545 to D952 residues) expressed in bacterial expression system assessed as residual binding level at 1 uM by Kinomescan method relative to control", "in_short": "(§4)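 Kinome-wide single-concentration binding screen (KINOMEscan) at 1 μM against a panel of 468 purified kinases and mutants. Read-out is relative binding of each kinase compared with control. Selectivity across the panel was summarised as an S(10) score.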"}, "[7]": {"test_system": "Mast/stem cell growth factor receptor Kit (Homo sapiens), P10721 [V559D,V654A]", "sequence (P10721 whole entry V559D/V654A, the tested form may be a part)": "as the sequence (P10721 whole entry L576P, the tested form may be a part) above, with V559D, P576L, V654A counted along it", "assay": "Binding affinity to human partial length KIT V559D/V654A double mutant (Y545 to D952 residues) expressed in bacterial expression system assessed as residual binding level at 1 uM by Kinomescan method relative to control", "in_short": "as §4"}, "[8]": {"target": "Mitogen-activated protein kinase kinase kinase kinase 4 (Homo sapiens) (UniProt O95819)", "sequence (O95819 2-1239 limits assumed)": "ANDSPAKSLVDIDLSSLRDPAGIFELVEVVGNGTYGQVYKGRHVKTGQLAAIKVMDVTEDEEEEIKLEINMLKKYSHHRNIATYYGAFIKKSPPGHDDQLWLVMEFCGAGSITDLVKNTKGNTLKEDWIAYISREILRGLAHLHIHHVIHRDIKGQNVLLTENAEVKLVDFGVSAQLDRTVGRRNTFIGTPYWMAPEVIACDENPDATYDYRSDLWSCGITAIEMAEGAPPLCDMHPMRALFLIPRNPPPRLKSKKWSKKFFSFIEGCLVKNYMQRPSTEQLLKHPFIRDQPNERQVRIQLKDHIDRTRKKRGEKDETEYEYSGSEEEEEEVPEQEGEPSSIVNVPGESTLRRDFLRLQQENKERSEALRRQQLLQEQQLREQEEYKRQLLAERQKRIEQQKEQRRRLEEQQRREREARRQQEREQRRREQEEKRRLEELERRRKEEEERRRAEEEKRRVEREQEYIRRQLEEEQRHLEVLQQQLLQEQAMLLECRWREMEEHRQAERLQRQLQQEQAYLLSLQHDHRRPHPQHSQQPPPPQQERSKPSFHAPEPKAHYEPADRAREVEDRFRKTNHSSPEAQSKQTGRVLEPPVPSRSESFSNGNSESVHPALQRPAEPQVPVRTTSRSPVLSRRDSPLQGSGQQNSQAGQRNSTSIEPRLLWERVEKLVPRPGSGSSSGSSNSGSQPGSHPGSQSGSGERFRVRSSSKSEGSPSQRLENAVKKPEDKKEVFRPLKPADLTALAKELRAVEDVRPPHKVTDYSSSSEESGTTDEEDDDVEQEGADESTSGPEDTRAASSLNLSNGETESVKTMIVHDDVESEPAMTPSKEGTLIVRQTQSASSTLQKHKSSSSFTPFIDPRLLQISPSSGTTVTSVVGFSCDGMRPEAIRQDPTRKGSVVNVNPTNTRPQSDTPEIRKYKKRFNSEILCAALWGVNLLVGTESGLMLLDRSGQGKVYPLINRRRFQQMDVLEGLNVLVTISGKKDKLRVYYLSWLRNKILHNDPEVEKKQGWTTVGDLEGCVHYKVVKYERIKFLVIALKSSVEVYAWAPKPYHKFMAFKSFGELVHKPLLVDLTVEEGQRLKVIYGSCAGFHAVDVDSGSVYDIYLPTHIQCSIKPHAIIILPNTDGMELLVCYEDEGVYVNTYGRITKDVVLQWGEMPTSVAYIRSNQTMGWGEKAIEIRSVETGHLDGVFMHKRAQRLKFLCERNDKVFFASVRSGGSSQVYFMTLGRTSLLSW", "assay": "Binding affinity to wild-type human partial length MAP4K4 (M1 to R310 residues) expressed in bacterial expression system assessed as residual binding level at 1 uM by Kinomescan method relative to control", "in_short": "as §3"}, "[9]": {"target": "Dual specificity mitogen-activated protein kinase kinase 5 (Homo sapiens) (UniProt Q13163)", "assay": "Binding affinity to wild-type human partial length MEK5 (L98 to P448 residues) expressed in mammalian expression system assessed as residual binding level at 1 uM by Kinomescan method relative to control"}, "[10]": {"target": "Serine/threonine-protein kinase 26 (Homo sapiens) (UniProt Q9P289)", "assay": "Binding affinity to wild-type human full length MST4 (M1 to P416 residues) expressed in mammalian expression system assessed as residual binding level at 1 uM by Kinomescan method relative to control", "in_short": "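Single-concentration KINOMEscan (DiscoverX) binding screen at 1 μM against a panel of 468 purified kinases and mutants. The read-out is binding relative to control.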"}, "[11]": {"target": "Serine/threonine-protein kinase pim-2 (Homo sapiens) (UniProt Q9P1W9)", "assay": "Binding affinity to wild-type human partial length PIM2 (M1 to E291 residues) expressed in bacterial expression system assessed as residual binding level at 1 uM by Kinomescan method relative to control"}, "[12]": {"target": "Phosphatidylinositol 5-phosphate 4-kinase type-2 beta (Homo sapiens) (UniProt P78356)", "assay": "Binding affinity to wild-type human full length PIP5K2B (M1 to T416 residues) expressed in bacterial expression system assessed as residual binding level at 1 uM by Kinomescan method relative to control", "in_short": "as §2"}, "[13]": {"target": "Serine/threonine-protein kinase PknB (Mycobacterium tuberculosis) (UniProt P9WI81)", "assay": "Binding affinity to wild-type Mycobacterium tuberculosis H37Rv ATCC 25618 partial length PKNB (M1 to G279 residues) expressed in mammalian expression system assessed as residual binding level at 1 uM by Kinomescan method relative to control", "in_short": "as §1"}, "[14]": {"target": "Proto-oncogene tyrosine-protein kinase ROS (Homo sapiens) (UniProt P08922)", "assay": "Binding affinity to wild-type human partial length ROS1 (A1921 to N2240 residues) expressed in bacterial expression system assessed as residual binding level at 1 uM by Kinomescan method relative to control"}, "[15]": {"target": "NUAK family SNF1-like kinase 2 (Homo sapiens) (UniProt Q9H093)", "sequence (Q9H093 whole entry, the tested form may be a part)": "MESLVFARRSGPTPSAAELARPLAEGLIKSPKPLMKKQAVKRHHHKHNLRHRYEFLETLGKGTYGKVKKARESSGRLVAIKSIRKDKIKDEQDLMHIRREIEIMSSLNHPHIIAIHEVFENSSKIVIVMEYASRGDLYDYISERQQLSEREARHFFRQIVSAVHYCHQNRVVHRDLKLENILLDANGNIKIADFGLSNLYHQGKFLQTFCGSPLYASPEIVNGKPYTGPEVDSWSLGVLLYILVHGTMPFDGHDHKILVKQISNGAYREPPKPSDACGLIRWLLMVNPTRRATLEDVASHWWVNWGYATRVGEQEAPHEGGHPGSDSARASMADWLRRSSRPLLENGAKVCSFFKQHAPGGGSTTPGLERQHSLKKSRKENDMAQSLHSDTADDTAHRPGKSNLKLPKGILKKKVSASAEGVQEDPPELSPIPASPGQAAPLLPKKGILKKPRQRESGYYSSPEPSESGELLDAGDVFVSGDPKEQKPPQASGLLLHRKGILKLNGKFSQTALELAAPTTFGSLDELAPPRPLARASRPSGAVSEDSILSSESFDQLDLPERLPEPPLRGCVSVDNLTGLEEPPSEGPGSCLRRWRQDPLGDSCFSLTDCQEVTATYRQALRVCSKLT", "assay": "Binding affinity to wild-type human partial length SNARK (P22 to A333 residues) expressed in mammalian expression system assessed as residual binding level at 1 uM by Kinomescan method relative to control"}, "[16]": {"target": "Tyrosine-protein kinase receptor TYRO3 (Homo sapiens) (UniProt Q06418)", "assay": "Binding affinity to wild-type human partial length TYRO3 (S497 to T814 residues) expressed in bacterial expression system assessed as residual binding level at 1 uM by Kinomescan method relative to control"}, "[17]": {"target": "Serine/threonine-protein kinase WNK3 (Homo sapiens) (UniProt Q9BYP7)", "assay": "Binding affinity to wild-type human partial length WNK3 (M1 to D434 residues) expressed in mammalian expression system assessed as residual binding level at 1 uM by Kinomescan method relative to control"}, "[18]": {"target": "Tyrosine-protein kinase ABL1 (Homo sapiens, UniProt P00519)", "assay": "Inhibition of ABL1 (unknown origin) using poly(4:1 Glu,Tyr) peptide as substrate preincubated for 1 hr followed by addition of ATP and measured after 30 mins by ADP-Glo bioluminescence assay"}, "EOL1": {"test_system": "EOL1", "assay": "Antitumor activity against human EOL-1 cells xenografted in nu/nu mouse assessed as tumor growth inhibition at 50 mg/kg/day, ip", "format": "functional", "conditions": "read-out: TGI", "in_short": "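Female nu/nu mice (6 weeks) given subcutaneous right-flank injection of 5 million EOL-1 cells in PBS/Matrigel 1:1. At 200–400 mm3 tumors, randomized to groups of 6 and dosed daily i.p. for 14 days at 25, 50 or 100 mg/kg/d in 0.5% methylcellulose/0.4% Tween80. Tumor volume = W²×L/2, measured daily.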"}, "Mus musculus": {"test_system": "Mus musculus", "assay": "Toxicity in NOD-SCID mouse engrafted with human EOL-1 cells assessed as change in body weight at 30 mg/kg/day, ip administered 3 weeks post cell inoculation", "format": "organism-based", "conditions": "in vivo, 504 h"}, "[19]": {"target": "Platelet-derived growth factor receptor alpha (Homo sapiens, UniProt P16234)"}}, "note": "pIC50: −log10 of the molar value.", "data": [{"smiles": "Cc1ccc(NC(=O)c2ccc(CN(CCN(C)C)C(=O)c3cccnc3)cc2)cc1Nc1nccc(-c2cccnc2)n1", "values": [{"measurement": "Activity", "setting": "[1]", "result": 100, "unit": "%"}, {"measurement": "Activity", "setting": "[2]", "result": 87, "unit": "%"}, {"measurement": "Activity", "setting": "[3]", "result": 92, "unit": "%"}, {"measurement": "Activity", "setting": "[4]", "result": 89, "unit": "%"}, {"measurement": "Activity", "setting": "[5]", "result": 89, "unit": "%"}, {"measurement": "Activity", "setting": "[6]", "result": 0.6, "unit": "%"}, {"measurement": "Activity", "setting": "[7]", "result": 25, "unit": "%"}, {"measurement": "Activity", "setting": "[8]", "result": 87, "unit": "%"}, {"measurement": "Activity", "setting": "[9]", "result": 100, "unit": "%"}, {"measurement": "Activity", "setting": "[10]", "result": 99, "unit": "%"}, {"measurement": "Activity", "setting": "[11]", "result": 93, "unit": "%"}, {"measurement": "Activity", "setting": "[12]", "result": 83, "unit": "%"}, {"measurement": "Activity", "setting": "[13]", "result": 99, "unit": "%"}, {"measurement": "Activity", "setting": "[14]", "result": 99, "unit": "%"}, {"measurement": "Activity", "setting": "[15]", "result": 100, "unit": "%"}, {"measurement": "Activity", "setting": "[16]", "result": 85, "unit": "%"}, {"measurement": "Activity", "setting": "[17]", "result": 100, "unit": "%"}, {"measurement": "pIC50", "setting": "[18]", "result": "< 5.00"}, {"measurement": "inhibition in vivo at 50 mg/kg/day", "setting": "EOL1", "result": 95.4, "unit": "%"}, {"measurement": "Activity", "setting": "Mus musculus", "result": "Non-Toxic"}, {"measurement": "GI50", "setting": "[19]", "result": 34, "unit": "nM"}]}]}
